# Test results taken from ChEMBL document CHEMBL3045671, “Non-imidazole histamine H3 ligands: part V. synthesis and preliminary pharmacological investigation of 1-[2-thiazol-4-yl- and 1-[2-thiazol-5-yl-(2-aminoethyl)]-4-n-propylpiperazine derivatives” (Med Chem Res, 2013).
# Tests used:
# Histamine H3 receptor [1] = target: Histamine H3 receptor (Rattus norvegicus, UniProt Q9QYN8); assay: Binding affinity to Rattus norvegicus (rat) H3 receptor
# Histamine H3 receptor [2] = target: Histamine H3 receptor (Cavia porcellus, UniProt Q9JI35); assay: Antagonist activity at H3 receptor in Cavia porcellus (guinea pig) jejunum assessed as inhibition of electrically evoked muscle contraction; settings: read-out: pA2 (converted)
# Chain of Histamine H3 receptor (Cavia porcellus, UniProt Q9JI35) (Q9JI35 whole entry): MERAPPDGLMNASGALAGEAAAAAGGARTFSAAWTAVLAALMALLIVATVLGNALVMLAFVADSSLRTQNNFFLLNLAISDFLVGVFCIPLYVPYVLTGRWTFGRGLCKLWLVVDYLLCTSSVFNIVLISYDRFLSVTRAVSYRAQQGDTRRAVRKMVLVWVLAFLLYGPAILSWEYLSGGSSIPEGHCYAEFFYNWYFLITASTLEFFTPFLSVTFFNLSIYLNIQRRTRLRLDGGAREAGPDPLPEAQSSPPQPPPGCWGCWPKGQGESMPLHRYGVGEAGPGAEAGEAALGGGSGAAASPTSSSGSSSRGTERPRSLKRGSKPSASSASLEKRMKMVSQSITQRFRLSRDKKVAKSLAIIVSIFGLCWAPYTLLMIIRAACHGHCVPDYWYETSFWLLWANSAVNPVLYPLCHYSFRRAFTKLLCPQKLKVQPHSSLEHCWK
# Method in brief: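 Segments under 1.0 g tension, isotonic recording; 1 h equilibration with washes every 10 min. Field-stimulated maximally (15–20 V) at 0.1 Hz, 0.5 ms rectangular pulses. After 30 min stimulation, cumulative (R)-α-methylhistamine curves (half-log steps) run with pyrilamine 1 × 10⁻⁵ mol/L in bath. The curve was repeated 20 min after the test compound was added, with pyrilamine given beforehand.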
# Chain of Histamine H3 receptor (Rattus norvegicus, UniProt Q9QYN8) (Q9QYN8 whole entry): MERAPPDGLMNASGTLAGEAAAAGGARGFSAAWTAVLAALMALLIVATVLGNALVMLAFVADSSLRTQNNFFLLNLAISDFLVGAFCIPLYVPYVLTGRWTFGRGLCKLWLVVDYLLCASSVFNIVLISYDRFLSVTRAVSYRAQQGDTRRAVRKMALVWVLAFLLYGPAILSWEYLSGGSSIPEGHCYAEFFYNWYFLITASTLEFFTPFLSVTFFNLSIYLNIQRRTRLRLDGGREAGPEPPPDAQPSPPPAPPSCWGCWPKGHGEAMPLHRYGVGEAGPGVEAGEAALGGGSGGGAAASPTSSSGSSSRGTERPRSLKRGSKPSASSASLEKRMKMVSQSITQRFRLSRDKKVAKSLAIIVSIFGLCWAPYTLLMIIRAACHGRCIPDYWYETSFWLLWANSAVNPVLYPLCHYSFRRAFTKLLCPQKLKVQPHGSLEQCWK
Compound,Ki (Histamine H3 receptor [1]),Kb (Histamine H3 receptor [2])
CCCN1CCN(c2ncc(CCN(C)C(=O)c3ccc([N+](=O)[O-])cc3)s2)CC1,–,17.4 nM
CCCN1CCN(c2ncc(CCN(C)C(=O)c3ccc(Cl)cc3)s2)CC1,–,18.6 nM
CCCN1CCN(c2ncc(CCN(C)C(=O)c3ccccc3)s2)CC1,–,35.5 nM
CCCN1CCN(c2ncc(CCN(C)CCc3ccccc3)s2)CC1,–,24.5 nM
CCCN1CCN(c2nc(CCN(C)C(=O)c3ccc([N+](=O)[O-])cc3)cs2)CC1,–,933 nM
CCCN1CCN(c2nc(CCN(C)C(=O)c3ccc(Cl)cc3)cs2)CC1,–,589 nM
CCCN1CCN(c2nc(CCN(C)C(=O)c3ccc(C)cc3)cs2)CC1,–,1580 nM
CCCN1CCN(c2nc(CCN(C)C(=O)c3ccccc3)cs2)CC1,–,2240 nM
CCCN1CCN(c2nc(CCN(C)CCCCc3ccccc3)cs2)CC1,–,191 nM
CCCN1CCN(c2nc(CCN(C)Cc3ccccc3)cs2)CC1,–,75.9 nM
CCCN1CCN(c2nc(CCN(C)CCc3ccccc3)cs2)CC1,–,155 nM
CCCN1CCN(c2nc(CCN(C)C)cs2)CC1,–,174 nM

# Further lines, results first:
Ki (Histamine H3 receptor [1]),Kb (Histamine H3 receptor [2]),Compound
4 nM,–,O=C(c1ccc(OCCCN2CCCCC2)cc1)C1CC1
–,24.5 nM,CCCN1CCN(c2ncc(CCN(C)C(=O)c3ccc(C)cc3)s2)CC1
–,204 nM,CCCN1CCN(c2nc(CCN(C)CCCCCc3ccccc3)cs2)CC1
–,245 nM,CCCN1CCN(c2nc(CCN(C)CCCc3ccccc3)cs2)CC1
–,120 nM,CCCN(C)CCc1csc(N2CCN(CCC)CC2)n1
